# Source: ChEMBL document CHEMBL2069224, “Synthesis and cytotoxic activity of non-naturally substituted 4-oxycoumarin derivatives” (Bioorg Med Chem Lett, 2012)
# pIC50: −log10 of the molar value. The source made the active and inactive calls. No cut-off for these calls is given here.
# Columns and labels:
# N2a = experiment: Cytotoxicity against mouse Neuro2a cells after 72 hrs by WST1 assay in presence of 10% FBS; type: functional, cell-based
# Method in brief: (§1)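 Cells were cultured with 10% FBS. Viability runs used 10% or 20% FBS and 72 h exposure over 0.01–100 µM. WST-1 cleavage to formazan was read at 450 nm. % viable cells vs vehicle was fitted by nonlinear least squares to give IC50.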
# [1] = Solubility of the compound in RPMI 1640 medium by microscopic analysis; type: physicochemical
# Method in brief: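 Compound solubility in the assay medium was judged by microscopic inspection.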
# U-937 [2] = experiment: Cytotoxicity against human U937 cells after 72 hrs by WST1 assay in presence of 20% FBS; type: functional, cell-based; conditions: U-937, 72 h; method in brief: as §1
# HL-60 [3] = experiment: Cytotoxicity against human HL60 cells assessed as cell viability at 10 uM after 72 hrs by WST1 assay relative to control; type: functional; conditions: HL-60, 72 h, read-out: Activity
# Method in brief: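 Suspension HL-60 cells were kept in IMDM with 20% FBS, L-glutamine and antibiotics at 37 °C under 5% CO2. They were seeded without an attachment wait and exposed 72 h to a single 10 µM concentration. WST-1 was added at 1/10 volume, incubated 60 min at 37 °C, and formazan read at 450 nm. Viability is given as % of vehicle-treated cells, from three independent experiments in triplicate.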
# HL-60 [4] = experiment: Cytotoxicity against human HL60 cells after 72 hrs by WST1 assay in presence of 20% FBS; type: functional, cell-based; conditions: HL-60, 72 h
# Method in brief: (§2)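 HL-60 cells from ATCC were grown in IMDM with 2 mM L-glutamine, 20% FBS, amphotericin B, penicillin and streptomycin at 37 °C under 5% CO2. Suspension cells were seeded without an attachment wait, then treated 72 h at 0.01–100 µM in 10% or 20% FBS. WST-1 was added at 1/10 volume for 60 min at 37 °C and A450 read. IC50 came from a nonlinear least-squares fit of % viable cells vs vehicle.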
# MCF7 [5] = experiment: Cytotoxicity against human MCF7 cells after 72 hrs by WST1 assay in presence of 10% FBS; type: functional, cell-based
# Method in brief: (§3)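 MCF-7 cells from ATCC were grown in RPMI 1640 with 10% FBS, 2 mM L-glutamine and antibiotics at 37 °C under 5% CO2. They were seeded in 96-well plates, allowed to attach 24 h, then treated 72 h at 0.01–100 µM in 10% or 20% FBS. WST-1 was added at 1/10 volume for 60 min at 37 °C and A450 read. IC50 came from nonlinear least-squares fitting of % viability vs vehicle.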
# U-937 [6] = experiment: Cytotoxicity against human U937 cells after 72 hrs by WST1 assay in presence of 10% FBS; type: functional, cell-based; method in brief: as §1
# [7] = Cytotoxicity against mouse Neuro2a cells after 72 hrs by WST1 assay in presence of 20% FBS; type: functional, cell-based; conditions: N2a; method in brief: as §1
# MCF7 [8] = experiment: Cytotoxicity against human MCF7 cells after 72 hrs by WST1 assay in presence of 20% FBS; type: functional, cell-based; conditions: MCF7, 72 h; method in brief: as §3
# HL-60 [9] = experiment: Cytotoxicity against human HL60 cells after 72 hrs by WST1 assay in presence of 10% FBS; type: functional, cell-based; method in brief: as §2
# MCF7 [10] = experiment: Cytotoxicity against human MCF7 cells assessed as cell viability at 10 uM after 72 hrs by WST1 assay relative to control; type: functional; conditions: MCF7, 72 h, read-out: Activity
# Method in brief: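 After 24 h attachment, MCF-7 cells (RPMI 1640, 10% FBS, L-glutamine, antibiotics, 37 °C, 5% CO2) were exposed 72 h to a single 10 µM concentration. WST-1 was added at 1/10 volume, incubated 60 min at 37 °C, and absorbance read at 450 nm. Viability is expressed as % of vehicle-treated cells, from three independent experiments each in triplicate.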
Compound,viability at 10 µM (HL-60 [3]),viability at 10 µM (MCF7 [10]),other results
COc1cc(OC)c2c(O)cc(=O)oc2c1,23.2%,17.1%,Activity (N2a): Active; solubility [1]: 20 µM; pIC50 (U-937 [2]): 6.68; pIC50 (HL-60 [4]): 5.70; Activity (MCF7 [5]): Active; Activity (U-937 [6]): Active; pIC50 [7]: 6.26; pIC50 (MCF7 [8]): 5.68; Activity (HL-60 [9]): Active
Cc1ccc2oc(=O)cc(OCc3ccccc3)c2c1,76%,104%,–
O=c1cc(OCc2ccccc2)c2ccccc2o1,72.7%,95%,–
COc1ccc2c(O)cc(=O)oc2c1OC,28.9%,114%,Activity (N2a): Active; solubility [1]: 100 µM; pIC50 (U-937 [2]): 5.37; pIC50 (HL-60 [4]): 5.04; Activity (U-937 [6]): Active; pIC50 [7]: 5.85; pIC50 (MCF7 [8]): 4.21; Activity (HL-60 [9]): Active
COc1ccc(-c2c(O)c3cc(C)ccc3oc2=O)cc1,83.9%,106%,–
O=c1oc2ccccc2c(O)c1-c1ccccc1,73.4%,96.7%,–
COc1ccc(-c2c(O)c3ccccc3oc2=O)c(OC)c1,100%,91.9%,–
Cc1ccc2oc(=O)c(-c3ccccc3)c(O)c2c1,73.9%,72.6%,–
O=c1ccc2ccccc2o1 [COUMARIN],–,–,pIC50 (U-937 [2]): < 4.30; pIC50 (HL-60 [4]): < 4.30; pIC50 [7]: < 4.30; pIC50 (MCF7 [8]): < 4.30
O=c1oc2ccccc2c(OCc2ccccc2)c1-c1ccccc1,94.7%,113%,–
CC/C(=C(\c1ccccc1)c1ccc(OCCN(C)C)cc1)c1ccccc1 [TAMOXIFEN],–,–,pIC50 (HL-60 [4]): 4.84; pIC50 (MCF7 [8]): 5.07
COc1ccc(-c2c(O)c3cc(C)ccc3oc2=O)c(OC)c1,74.4%,69%,–
Cc1ccc2oc(=O)c(-c3ccccc3)c(OCc3ccccc3)c2c1,92.3%,53.5%,–
COc1ccc(-c2c(O)c3ccccc3oc2=O)cc1,86.6%,115%,–
